ARNT-TACC3 inh: ARNT/TACC3 interaction disruption; hit rate 0.66% among 390,000; Q9Y6A5; AlphaScreen His-ARNT PAS-B/GST-TACC3 binding, luminescence; TACC3 fragment carries E629A point mutation; AID 623870; inhibition, % at 9.99 µM;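 active = mean inhibition of replicates at least 50% and at least half of replicates each reaching 50%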;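 note: 0% = complete ARNT plus TACC3 wells and 100% = ARNT alone without TACC3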
DYRK1A inh: blocks rat Dyrk1A kinase activity; Q63470; ADP-Glo luminescence, NFATc1 peptide; inhibition, % at 12.5 µM; hit rate 0.43% among 310,000; AID 504441; in the data active = inhibition above about 50%;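 note: plate controls were vehicle with enzyme for no effect and no enzyme for full effect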
CAL PDZ FP-1: CAL PDZ (human) peptide binding inhibition. Q9HD26. purified CAL PDZ, TMR-peptide fluorescence polarization, 1 h. inhibition, % at 24.9 µM. hit rate 0.92% among 300,000. AID 602252;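 active = mean inhibition of at least 30% with at least half of replicates also reaching 30%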;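 note: 0% = DMSO neutral control and 100% = excess unlabeled competitor peptide PRC23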
CAL PDZ FP-2: inhibitors of human CAL PDZ peptide binding; Q9HD26; purified CAL PDZ, TMR-peptide fluorescence polarization, 1 h; inhibition, % at 20 µM; hit rate 0.02% among 330,000; AID 504414;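 active = highest replicate inhibition of at least 40%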;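 note: plate controls were DMSO neutral control wells for no effect and unlabeled competitor peptide control wells for full effect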
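material = purified tagged CAL PDZ domain construct (CerCALP) | compound dosing = 20 µM, one dose | times = 1 h at RT | measured by = fluorescence polarization from S- and P-plane intensities, G-factor corrected | read-out = inhibition from polarization loss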
ARNT Alpha ctr: interferes with AlphaScreen signal, flagging false ARNT-TACC3 hits; His-ARNT PASB-GST AlphaScreen artifact counter-screen, luminescence; AC50, µM (titrated, usually from 68 µM), without a hit: at the highest dose activity change, negative = signal decrease; hit rate 50% among 1,200; shares compounds with ARNT-TACC3 inh;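 active = every separate test run was called active for a drop in luminescence, with AC50 within twice the top valid dose, actives reach about 71 µM in these data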
The depositor's hits bear a star; · = no result given; + = active, no number; [ ] = another dose, or the depositor's remark. This is a sample that favours compounds with a hit; in the whole collection about 1.4% have one here.

SMILES | ARNT-TACC3 inh | DYRK1A inh | CAL PDZ FP-1 | CAL PDZ FP-2 | ARNT Alpha ctr
Cc1sc2nc(SCC(=O)Nc3cccc(S(N)(=O)=O)c3)[nH]c(=O)c2c1C | -7 | · | -5 | -2 | ·
CC(C)NC(=O)Nc1ccc2c(c1)CC(=O)N([C@H](C)CO)C[C@H](C)[C@H](CN(C)S(=O)(=O)c1cccs1)O2 | 108* | · | · | · | -10%[38 µM]
Cc1ccc(C)c(-n2c(SCC(N)=O)nnc2-c2ccccn2)c1 | 57* | -10 | · | 0 | -26%
C#CCOCCOCCOCCNc1nc(N2CCN(C(=O)[C@H](CCCCN)n3cc([C@@H](N)CO)nn3)CC2)nc(N2CCN(C(=O)[C@H](Cc3ccc(O)cc3)n3cc([C@@H](N)CC(C)C)nn3)CC2)n1 | 38* | 4 | -3 | 0 | -17%
C[C@@H]1CCCCO[C@H](CN(C)C(=O)Nc2cccc3ccccc23)[C@H](C)CN([C@@H](C)CO)C(=O)c2cc(NC(=O)Nc3ccc(C(F)(F)F)cc3)ccc2O1 | -3 | · | · | · | ·
Clc1nssc1=Nc1nncs1 | 36* | 10 | -2 | 0 | -15%
COc1cccc(-c2nnc3n2N=C(c2cc(OC)ccc2OC)CS3)c1 | -2 | 30 | -1 | -1 | ·
O=C(Cn1cnc([N+](=O)[O-])n1)N/N=C/c1cc(Cl)ccc1O | 58* | 13 | -4 | -3 | 70µM*
CC(=O)NC(c1cc(Cl)c2cccnc2c1O)C(C)C (configuration not stated) | 58* | 19 | 6 | 0 | 38µM*
CS(=O)(=O)Nc1ccc2c(c1)[C@@H]1C[C@H](CC(=O)NC3CCCCC3)O[C@@H](CO)[C@@H]1O2 | -13 | · | · | · | ·
O=C(N/N=C/c1cc(Cl)cc(Cl)c1O)c1ccncc1 | 54* | -1 | 0 | -4 | 34µM*
CC(C)NC(=O)N(C)C[C@@H]1OCCCC[C@@H](C)Oc2ccc(NC(=O)NC3CCCCC3)cc2C(=O)N([C@@H](C)CO)C[C@H]1C | 16 | · | · | · | ·
O=C(N[C@@H]1CC[C@H](CCNS(=O)(=O)c2ccc(F)cc2)O[C@H]1CO)c1cnccn1 | -11 | · | · | · | ·
CNc1nc(-c2ccccn2)nnc1-c1ccccc1 | 64* | -2 | 0 | -2 | 3µM*
O=C(NC(=S)NC1CCN(Cc2ccccc2)CC1)c1ccc(F)cc1 | 17 | 8 | -1 | -1 | ·
C=CCOc1ccc(C(=O)/C=C2/C(=O)Nc3ccccc32)cc1 | -6 | -4 | -6 | 1 | ·
CNC[C@H]1Oc2cc(C#Cc3ccccn3)ccc2S(=O)(=O)N([C@@H](C)CO)C[C@@H]1C | 14 | · | · | · | ·
O=C(N/N=C/c1cccc2nccnc12)c1ccccc1O | 59* | 13 | · | -4 | 30µM*
c1ccc(Nc2nc(-c3ccccn3)cs2)cc1 | 66* | -1 | -3 | 0 | 49µM*
CC(=O)Oc1ccccc1C1=NN(C(=O)/C=C/c2ccccc2)C(c2ccccc2)C1 (configuration not stated) | 9 | -4 | -2 | -1 | ·
CCC(COC)Oc1cc(NCc2ccccc2)c2ncn(C(C)C)c2c1 (configuration not stated) | 56* | 21 | 2 | 0 | 34µM*
COc1ccc(Nc2cc3n(c(=O)n2)CCc2cc(OC)c(OC)cc2-3)cc1 | 63* | · | · | -1 | -29%
COc1cc2c(cc1OC)C(Cc1ccccc1[N+](=O)[O-])=NCC2 | 39* | 5 | -4 | -1 | -10%
O=C(C[C@H]1C=C[C@@H](NC(=O)Nc2ccc3c(c2)OCO3)[C@H](CO)O1)NCc1ccc(Cl)cc1 | 24* | · | · | · | -16%[42 µM]
COc1cc(C(=O)Nc2cccc(NC(=O)c3ccccc3)c2)cc(OC)c1OC | 0 | 8 | -4 | -3 | ·
SMILES | ARNT-TACC3 inh | DYRK1A inh | CAL PDZ FP-1 | CAL PDZ FP-2 | ARNT Alpha ctr
COc1ccc(-c2c(C)nn3c(N)c(-c4ccccc4)cnc23)cc1OC | -1 | -3 | -4 | 0 | ·
Fc1ccc(-c2ccc(CNCc3ccccn3)o2)cc1 | 61* | 7 | -7 | -4 | -29%
CNC(=O)CC1C(=O)N(c2ccc(Cl)cc2)C(=S)N1NC(=O)c1cccc(F)c1 (configuration not stated) | -6 | 9 | -2 | -1 | ·
O=C(Nc1ccc(C(=O)N2CCCC2)cc1)C1CCCCC1 | -6 | 5 | -5 | 0 | ·
CCOc1ccc2nc(/N=C/c3c(C)[nH]n(-c4ccc(C)cc4)c3=O)sc2c1 | 32 | -9 | 0 | -1 | ·
CNC[C@@H]1Oc2ccc(NS(=O)(=O)c3c(C)noc3C)cc2C(=O)N([C@H](C)CO)C[C@H]1C | -7 | · | · | · | ·
O=C(N/N=C/c1cc(Cl)ccc1O)c1cccnc1 | 58* | -1 | -4 | -2 | 60µM*
CCc1nnc(NC(=O)CSc2nncc(=O)n2N)s1 | -6 | -5 | -2 | -3 | ·
C[C@H]1CN([C@@H](C)CO)C(=O)c2cccc(NC(=O)Nc3cccc4ccccc34)c2O[C@@H]1CN(C)S(=O)(=O)c1ccc(Cl)cc1 | 53* | · | · | · | 25µM*
C[C@H]1CN([C@@H](C)CO)C(=O)c2cc(C#Cc3ccccn3)cnc2O[C@@H]1CN(C)Cc1ccccc1 | + | · | · | · | -7%[42 µM]
CCOc1ccc(CN(C)C(C)C(=O)NCc2ccccc2)cc1 (configuration not stated) | -6 | -3 | 3 | 0 | ·
NC(=S)NN=C1CCC2(CCCCC2)CC1 | · | 3 | · | 0 | ·
Cc1cc(C)c(NC(=O)CSc2nnc(-c3ccccn3)n2N)c(Cl)c1 | 54* | -8 | 0 | -5 | -21%
O=C(CNc1ccccc1)c1ccc([N+](=O)[O-])cc1 | 0 | -3 | -3 | 0 | ·
Cc1ccc(C2CCN(C(=S)Nc3cccc(C)c3)C2)cc1 (configuration not stated) | 58* | -3 | 12 | 0 | -12%
C#CCOCCOCCOCCNc1nc(N2CCN(C(=O)[C@H](CCCCN)n3cc([C@@H](N)CC(N)=O)nn3)CC2)nc(N2CCN(C(=O)[C@H](CCCCN)n3cc([C@@H](N)CC(N)=O)nn3)CC2)n1 | 60* | 17 | -4 | -1 | -3%
Cc1[nH][nH]c(=O)c1C(c1c(C)[nH][nH]c1=O)c1cn(Cc2cccc3ccccc23)c2ccccc12 | 26* | -4 | -2 | 0 | 46µM*
C[C@H](CO)N1C[C@H](C)[C@@H](CN(C)Cc2ccccn2)Oc2ncc(C#CC3(O)CCCC3)cc2C1=O | 19* | · | · | · | -9%[38 µM]
CCCC(=O)NC(c1cccs1)c1cc([N+](=O)[O-])c2cccnc2c1O (configuration not stated) | 58* | -1 | · | 0 | 9.9µM*
O=C(c1ccc(F)cc1)N1C[C@H]2[C@@H](c3ccccc31)[C@H](CO)N2C(=O)c1ccc(F)cc1 | -3 | · | · | · | ·
C[C@@H]1CN([C@H](C)CO)C(=O)Cc2cc(NC(=O)Nc3ccc(F)cc3)ccc2O[C@H]1CN(C)C(=O)Nc1ccc(C(F)(F)F)cc1 | -10 | · | · | · | ·
Cc1ccn(CC(=O)N/N=C/c2cc([N+](=O)[O-])ccc2O)n1 | · | · | 0 | -3 | ·
O=C1CS(=O)(=O)C(c2ccccc2)N1c1cccc(Cl)c1 (configuration not stated) | 9 | · | · | · | ·

High-throughput results deposited in PubChem BioAssay by Broad Institute.
